According to ChEMBL document CHEMBL4145447, “4-arylamidobenzyl substituted 5-bromomethylene-2(5H)-furanones for chronic bacterial infection” (Eur J Med Chem, 2018):
The source made the active and inactive calls. The calls are words filed in the database; no cut-off is given here.

Assays:
RAW264.7 [1] = assay: Anti-inflammatory activity in mouse RAW264.7 cells assessed as inhibition of LPS-induced NO production at 10 uM preincubated for 2 hrs followed by LPS stimulation and measured after 48 hrs by Griess method relative to control; format: functional
In short: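 RAW264.7 cells seeded at 5 × 10^4/well and cultured 18 h, then given 10 µM compound plus LPS 100 ng/mL for 48 h at 37 °C. Supernatant mixed 1:1 with Griess reagent (1% sulfanilamide, 0.1% naphthylethylenediamine in 5% phosphoric acid) for 10 min; nitrite read at OD540.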

[2] = Cytotoxicity against mouse RAW264.7 cells assessed as cell viability at 10 uM after 48 hrs by MTT assay relative to control; format: cell-based; conditions: read-out: Activity
In short: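 MTT viability: RAW264.7 cells (4 × 10^4/well) in DMEM + 10% FBS exposed to compounds diluted in DMEM for 48 h. MTT 0.5 mg/mL added for 4 h in the dark, formazan dissolved in DMSO, read at 570 nm. Viability = treated/medium-only control × 100; three independent experiments.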

RAW264.7 [3] = assay: Anti-inflammatory activity in mouse RAW264.7 cells assessed as inhibition of LPS-induced TNF-alpha production by measuring TNF-alpha level at 10 uM preincubated for 2 hrs followed by LPS stimulation and measured after 6 hrs by ELISA (reference value: 11922 +/- 628.4 pg/ml); format: functional
RAW264.7 [4] = assay: Anti-inflammatory activity in mouse RAW264.7 cells assessed as inhibition of LPS-induced IL-6 production by measuring […] level at 10 uM preincubated for 2 hrs followed by LPS stimulation and measured after 12 hrs by ELISA (reference value: 175.2 +/- 10.2 pg/ml); format: functional
[5] = biological target: T1, Peroxisome proliferator-activated receptor gamma (Mus musculus) (UniProt P37238); assay: Agonist activity at PPARgamma in mouse RAW264.7 cells assessed as inhibition of LPS-induced NF-kB p65 phosphorylation at 10 uM preincubated for 1 hr followed by LPS stimulation and measured after 4 hrs by Western blot analysis; format: cell-based
T1 sequence (whole entry): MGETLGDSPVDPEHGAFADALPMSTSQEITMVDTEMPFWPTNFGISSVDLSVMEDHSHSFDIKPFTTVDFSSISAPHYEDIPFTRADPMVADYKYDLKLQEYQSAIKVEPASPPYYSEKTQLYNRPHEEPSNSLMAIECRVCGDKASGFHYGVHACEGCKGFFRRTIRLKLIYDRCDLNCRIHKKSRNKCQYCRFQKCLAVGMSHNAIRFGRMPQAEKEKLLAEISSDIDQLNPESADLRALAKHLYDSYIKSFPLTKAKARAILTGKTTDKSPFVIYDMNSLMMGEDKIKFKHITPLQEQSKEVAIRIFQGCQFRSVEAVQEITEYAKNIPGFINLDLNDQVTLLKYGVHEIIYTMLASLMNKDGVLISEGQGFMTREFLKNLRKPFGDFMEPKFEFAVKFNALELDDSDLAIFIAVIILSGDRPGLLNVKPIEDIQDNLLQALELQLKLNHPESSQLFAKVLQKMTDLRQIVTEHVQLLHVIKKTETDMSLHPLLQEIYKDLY
In short: (§1)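 Western blot: RAW264.7 cells (2 × 10^6/well) pretreated 1 h with compound (10 µM), antagonist GW9662 (5 µM) where stated, then LPS 500 ng/mL for 4 h. Lysis on ice with PMSF, BCA-normalised protein on SDS gels, PVDF transfer, milk block, phospho- and total-protein primary antibodies, HRP secondary, ECL detection. Densitometry normalised to internal control; n = 3.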

[6] = biological target: T1, Peroxisome proliferator-activated receptor gamma (Mus musculus); assay: Agonist activity at PPARgamma in mouse RAW264.7 cells assessed as inhibition of LPS-induced NF-kB p65 phosphorylation at 10 uM preincubated for 1 hr followed by LPS stimulation and measured after 4 hrs in presence of PPARgamma antagonist GW9662 by Western blot analysis; format: cell-based; in short: as §1
[7] = biological target: T1, Peroxisome proliferator-activated receptor gamma (Mus musculus); assay: Agonist activity at PPARgamma in mouse RAW264.7 cells assessed as inhibition of LPS-induced MAPK p38 phosphorylation at Thr180/Tyr182 residues at 10 uM preincubated for 1 hr followed by LPS stimulation and measured after 4 hrs in presence of PPARgamma antagonist GW9662 by Western blot analysis; format: cell-based; in short: as §1
Pseudomonas aeruginosa = assay: Growth inhibition of Pseudomonas aeruginosa PAO1 at 5 to 100 uM measured every 15 mins up to 12 hrs; format: organism-based; conditions: in vitro
In short: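 Growth of P. aeruginosa PAO1 was run like the reporter assay. The overnight LB culture was diluted in fresh LB and mixed in equal parts with compound diluted in LB, then growth was monitored in 96-well plates.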

[8] = biological target: T2, Anthranilate--CoA ligase (Pseudomonas aeruginosa (strain ATCC 15692 / DSM 22644 / CIP 104116 /JCM 14847 / LMG 12228 / 1C / PRS 101 / PAO1)) (UniProt Q9I4X3); assay: Inhibition of Pseudomonas aeruginosa PAO1 GFP-fused quorum sensing pqsA measured every 15 mins up to 12 hrs by GFP reporter gene assay
T2 sequence (whole entry): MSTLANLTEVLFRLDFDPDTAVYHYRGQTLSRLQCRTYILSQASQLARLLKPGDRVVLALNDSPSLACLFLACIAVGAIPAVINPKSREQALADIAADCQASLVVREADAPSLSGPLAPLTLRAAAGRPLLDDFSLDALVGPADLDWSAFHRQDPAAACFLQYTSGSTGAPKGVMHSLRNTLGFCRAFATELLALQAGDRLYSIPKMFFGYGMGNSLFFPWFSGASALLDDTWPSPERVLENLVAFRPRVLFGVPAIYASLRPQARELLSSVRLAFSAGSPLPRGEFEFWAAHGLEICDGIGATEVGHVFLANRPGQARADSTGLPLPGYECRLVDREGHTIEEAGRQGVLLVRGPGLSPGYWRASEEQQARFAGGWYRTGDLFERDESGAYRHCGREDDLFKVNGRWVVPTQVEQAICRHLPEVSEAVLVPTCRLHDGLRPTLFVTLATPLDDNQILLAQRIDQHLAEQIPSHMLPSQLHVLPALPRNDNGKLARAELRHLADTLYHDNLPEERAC
In short: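 GFP reporter strains of P. aeruginosa PAO1 (lasB-, rhlA- or pqsA-promoter fused to unstable gfp(ASV)) grown overnight in LB at 37 °C, 200 rpm, 18 h, then diluted 1:100. Culture mixed 1:1 with compound diluted in LB from 10 mM DMSO stock (0.1% DMSO final). Fluorescence (ex 485/em 528 nm) read every 15 min at 37 °C for ≥12 h.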

Mus musculus [9] = assay: Anti-inflammatory activity in LPS-induced sepsis shock mouse model assessed as survival rate at 20 mg/kg, iv pretreated daily for 5 days followed LPS treatment on day 5 at 1 hr post last dose and measured after 7 days relative to control; format: functional
In short: (§2)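 Male SPF mice, randomly grouped, dosed i.v. with compound dissolved in DMSO and diluted in physiological saline; vehicle group given a similar volume. LPS was injected on day 5, 1 h after the last administration. Survival was recorded every 12 h for 7 days after LPS, with 11 animals per group per figure legend.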

Mus musculus [10] = assay: Anti-inflammatory activity in LPS-induced sepsis shock mouse model assessed as survival rate at 5 mg/kg, iv pretreated daily for 5 days followed LPS treatment on day 5 at 1 hr post last dose and measured after 7 days relative to control; format: functional; in short: as §2

Row | Structure (SMILES) | inhibition at 10 µM (RAW264.7 [1]) [%] | viability at 48 h, 10 µM [2] [%] | Activity (RAW264.7 [3]) [pg/mL] | Activity (RAW264.7 [4]) [pg/mL] | inhibition [5] | inhibition [6] | inhibition [7] | growth inhibition (GI) (Pseudomonas aeruginosa) | inhibition [8] | survival at 20 mg/kg (Mus musculus [9]) [%] | survival at 5 mg/kg (Mus musculus [10]) [%]
1 | O=C(Cc1ccc(F)cc1)Nc1ccc(CC2=CC(=O)OC2=CBr)cc1 | 73.7 | 97 | 7524.7 | 66.3 | Active | inactive | inactive | Non-Toxic | Dose-dependent effect | 45.5 | 36.5
2 | O=C(C=Cc1ccccc1)Nc1ccc(CC2=CC(=O)O/C2=C/Br)cc1 | 70 | 104 | 7750 | 75.3 | Active | inactive | inactive | Non-Toxic |  |  | 
